# Shown are actives, neighbours in structure and some others; about 2.9% of the full set was active somewhere.
# Apaf-1 inh = inhibitors of human Apaf-1 apoptosome; inhibition, % at 20 µM; actives 0.71% (n = 330,000); O14727; AID 489030; reconstituted apoptosome caspase-3 activity, DEVD-Rh110 fluorescence; active means inhibition of at least 40% at 20 µM
#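 Material: cell-free apoptosome with Apaf-1, procaspase-3 and caspase-9; Buffer or medium: Hepes pH 7.5 with detergent and BSA; Reagent: cytochrome c trigger plus (Z-DEVD)2-Rh110 caspase-3 substrate; Times: compound with Apaf-1, dATP, procaspase-3 30 min, then 50 min reaction, room temperature; Technique: Rh110 fluorescence intensity.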
# SENP8 block-1 = blocks human SENP8 cleavage of Nedd8 substrate; Q96LD8; recombinant SENP8, Nedd8 substrate fluorescence; inhibition, % at 20 µM; actives 0.64% (n = 360,000); AID 602440; in the data active means inhibition mostly above about 40%, no sharp cut-off; inactive means mostly below about 27%
# SENP6 block = blocks the human protease SENP6; Q9GZR1; Recombinant SENP6 catalytic domain, aminoluciferin luminescence; inhibition, % at 10 µM; actives 1.8% (n = 330,000);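 active means inhibition above about 50% at the single tested dose, limit read from the data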
# Target sequence (Q9GZR1 628-1112 limits assumed): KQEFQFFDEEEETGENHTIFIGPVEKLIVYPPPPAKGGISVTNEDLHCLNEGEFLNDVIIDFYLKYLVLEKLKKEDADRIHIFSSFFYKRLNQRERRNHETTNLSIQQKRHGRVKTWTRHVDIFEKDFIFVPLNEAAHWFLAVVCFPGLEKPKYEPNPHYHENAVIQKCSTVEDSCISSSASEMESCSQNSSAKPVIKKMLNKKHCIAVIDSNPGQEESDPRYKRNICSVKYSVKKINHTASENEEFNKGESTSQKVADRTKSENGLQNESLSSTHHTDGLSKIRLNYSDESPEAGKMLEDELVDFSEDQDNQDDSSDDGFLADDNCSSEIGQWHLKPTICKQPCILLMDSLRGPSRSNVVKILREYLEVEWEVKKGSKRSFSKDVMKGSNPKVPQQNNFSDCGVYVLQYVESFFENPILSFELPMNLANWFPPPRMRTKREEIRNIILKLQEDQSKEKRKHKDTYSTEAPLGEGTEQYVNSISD
# SENP7 block = blocks the human protease SENP7; Q9BQF6; recombinant SENP7, Z-RLRGG-aminoluciferin luminescence, 40 min; inhibition, % at 5 µM; actives 1.5% (n = 330,000); AID 434973;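 active means inhibition above about 50% at the single test dose, limit read from the data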
# SENP8 block-2 = inhibitors of human SENP8 protease. Q96LD8. purified SENP8, Z-RLRGG-aminoluciferin cleavage, luminescence. inhibition, % at 10 µM. actives 1.2% (n = 330,000). AID 2540; in the data active means inhibition above about 50%
# SENP1 inh = inhibitors of human SENP1 SUMO protease catalytic domain | Q9P0U3 | recombinant SENP1 catalytic domain, CyPet-SUMO1-YPet FRET cleavage | inhibition, % at 10 µM | actives 0.21% (n = 360,000) | AID 624204;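 active means inhibition at least 30% at 10 µM, raw YFP signal under a set limit, fluorescence ratio 0.5 to 1.5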
#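 Assay system: hSENP1 catalytic domain, recombinant. Amount: SENP1 enzyme, 20 pM final. Schedule: 50 min reaction, RT, dark. Technique: FRET, CFP and YFP emission. Control set: no-enzyme wells low, DMSO-plus-enzyme wells high control.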
# SENP8 conf = SENP8 (human) inhibition, single concentration confirmation | AID 624319 | actives 15% (n = 1,400) | purified SENP8, Nedd8-AMC/pro-Nedd8 cleavage fluorescence, 30 min | inhibition, % at 25 µM | shares compounds with SENP8 block-1; in the data active means inhibition mostly above about 39%, no sharp cut-off; inactive means mostly below about 34%
# A number is an active result; – = inactive; · = not tested or not shown.
SMILES,Apaf-1 inh,SENP8 block-1,SENP6 block,SENP7 block,SENP8 block-2,SENP1 inh,SENP8 conf
O=C1/C(=C\c2ccco2)CCC/C1=C\c1ccco1,–,–,–,–,–,–,·
Cc1ccc(NC(=O)c2ccc(Nc3c([N+](=O)[O-])cc([N+](=O)[O-])cc3[N+](=O)[O-])cc2)cc1,–,42,–,–,–,–,–
CC1(C)CC=CC(COC(=O)c2ccccc2C(=O)O)C1 (stereo unspecified),·,–,·,·,·,–,·
CCCCN(C(=O)C1CC(=O)N(Cc2ccc(C)cc2)C1)c1c(N)n(CC(C)C)c(=O)[nH]c1=O (stereo unspecified),–,–,–,–,–,–,·
O=C(CSc1ccc(Br)cc1)Nc1ccccc1Oc1ccccc1,–,50,–,–,–,–,–
Cc1ccc(C)c(OCC(=O)Nc2cccc(C(=O)O)c2)c1C,–,–,–,–,–,–,·
Cc1cc(N2C(=O)Cc3ccccc3C2=O)ccc1C(C)C,–,78,–,–,–,–,–
O=C1CSC(c2c(F)cccc2Cl)N1c1cccc(F)c1 (stereo unspecified),–,44,–,–,–,–,–
CCN1CCN(C(=O)Nc2cc(Cl)ccc2OC)CC1,–,–,–,–,–,–,·
COc1ccc(OCCCC(=O)Nc2cc(Cl)ccc2-n2cncn2)cc1,–,–,–,–,–,–,·
CC1(Oc2ccc(Cl)cc2)CCN(Cc2ccc(-c3ccccn3)cc2)C1 (stereo unspecified),·,–,·,·,·,–,·
COc1ccc(/C=C2\Cc3ccccc3C2=O)cc1OC,·,–,·,·,·,–,·
C1CCN(c2nc3nonc3nc2NCC2CCOCC2)CC1,–,44,–,–,–,–,–
O=C(NC(CSSCC(NC(=O)c1ccccc1)C(=O)O)C(=O)O)c1ccccc1 (stereo unspecified),–,62.7,–,–,–,–,–
Cc1sc(NC(=O)c2cccs2)nc1-c1ccccc1,–,–,–,–,–,–,·
Cc1c(C)c(C)c(C(=O)C2CCN(c3ccc([N+](=O)[O-])cn3)CC2)c(C)c1C,–,44,–,–,–,–,–
Cc1nc2ccccc2n1/N=C/c1ccc([N+](=O)[O-])o1,–,41.9,–,–,–,–,47.2
Cc1ccc(C(=O)COc2ccccc2-c2ccccc2)cc1,–,45,–,–,–,–,–
CCN(CC)CCn1c(OC)cc(=O)[nH]c1=O,–,43,–,–,–,–,–
O=C(NC(=S)Nc1cccc2c(O)cccc12)c1ccccc1[N+](=O)[O-],–,47,–,–,–,–,–
O=C(CN1CCN(C(=O)C2CCCO2)CC1)Nc1ccc(Br)cc1 (stereo unspecified),–,–,–,–,–,–,·
Cc1cc(=O)oc(C)c1C(=O)Nc1cccc2ccccc12,–,43,–,–,–,–,–
COc1ccc(C(=O)COc2ccc(C)cc2NC(C)=O)cc1,–,41,–,–,–,–,–
Cc1cc(C)n(-c2cc(N3CCN(S(=O)(=O)c4ccc(C)c(C)c4)CC3)ccc2[N+](=O)[O-])n1,–,44,–,–,–,–,–
COC(=O)c1ccc(S(=O)(=O)N2C3CCC2CC(NC(=O)C2CC2)C3)cc1 (stereo unspecified),–,–,–,–,–,–,·
SMILES,Apaf-1 inh,SENP8 block-1,SENP6 block,SENP7 block,SENP8 block-2,SENP1 inh,SENP8 conf
CC(=O)Nc1ccc(N)cc1,–,–,–,–,–,–,·
O=C(NC(=S)N1CCN(C/C=C/c2ccccc2)CC1)c1c(F)cccc1F,–,43,–,–,–,–,–
COc1ccc(CCNC(=O)CCC(=O)N2CCN(S(=O)(=O)c3ccccc3)CC2)cc1OC,–,48.5,–,–,–,–,–
c1ccc(-c2nc(-c3cccs3)[nH]c2-c2ccccc2)cc1,–,–,–,–,–,–,·
COCCN1C(=O)C(C(=O)OC)CC2=C1CC(C)(C)CC2=O (stereo unspecified),·,–,·,·,·,–,·
Cc1ccc(NC(=O)CCC(=O)N/N=C/c2ccc([N+](=O)[O-])o2)cc1C,–,63,–,–,–,–,–
C1CCN(c2nc3nonc3nc2N2CCCCC2)CC1,–,–,–,–,–,–,·
CCOC(=O)c1cccc(NC(=O)c2ccccc2C)c1,–,–,–,–,–,–,·
Cc1ccc(C(=O)N2C(=S)C(c3ccc(F)cc3)=NC23CCN(C)CC3)cc1,–,66,–,–,–,–,58
COc1ccc(OC)c(/C=N/NC(=O)c2[nH]ncc2Br)c1,–,–,–,–,–,–,·
CC1(/[N+]([O-])=C/c2ccc(Cl)cc2Cl)CCCCC1=O (stereo unspecified),–,46.0,–,–,–,–,–
O=C(Nc1ccc(Cl)cc1)Nc1ccc2c(c1)OCO2,–,–,–,–,–,–,·
Cn1cnnc1Sc1cc(N2CCN(S(=O)(=O)c3ccc(Cl)c(Cl)c3)CC2)ccc1[N+](=O)[O-],–,62,–,–,–,–,–
COc1ccccc1NS(=O)(=O)c1ccc(C)c(NS(=O)(=O)c2cc(NC(C)=O)ccc2OC)c1,·,–,·,·,·,–,·
CC1=C(C(=O)N(C)C)CC(CC(=O)NCCCN(C)C)C(=O)N1CCCN1CCCC1=O (stereo unspecified),·,–,·,·,·,–,·
CCCN(CC(=O)Nc1ccccc1OC)C(=O)CCNC(=O)c1ccccc1OC,–,–,–,–,–,–,·
Cc1cccc(NC(=O)c2cc(-c3cc(C)c(C)cc3O)n[nH]2)c1,–,–,–,–,–,–,·
NS(=O)(=O)c1ccc(N/N=C/c2cn(-c3ccccc3)nc2-c2ccccc2)c([N+](=O)[O-])c1,–,54,–,–,–,–,–
O=C(C1CCN(S(=O)(=O)c2cnc[nH]2)CC1)N1CCc2ccccc2C1,–,41.6,–,–,–,–,–
Cc1nnc(SCc2ccccc2)nc1/C=C/NOCc1ccc(Cl)cc1Cl,–,54,–,–,–,–,–
Cc1cccc(NC(=O)CCS(=O)(=O)c2cccc3nsnc23)c1C,–,41,–,–,–,–,–
CC(=O)Oc1ccc2nc(/C=C/c3ccc(C=O)cc3)oc(=O)c2c1,–,–,–,–,–,–,·
CCN1C(=O)[C@H]2[C@@H](c3ccc(-c4ccccc4)cc3)N3CCCC[C@@]3(C(=O)OC)[C@H]2C1=O,–,–,–,–,–,–,·
C[C@]1(CO)CCC[C@@]2(C)C1CC[C@@H](CO)[C@@H]2CCc1ccoc1 (stereo partly specified),–,–,–,–,–,–,·
COc1ccccc1Cn1c(C)c(C(=O)NCCC#N)sc1=O,·,–,·,·,·,–,·
